Experimental data from ChEMBL document CHEMBL4049408, “Exploration of 2-((Pyridin-4-ylmethyl)amino)nicotinamide Derivatives as Potent Reversal Agents against P-Glycoprotein-Mediated Multidrug Resistance” (J Med Chem, 2017).

Tests used:
K562 [1] = experiment: Cytotoxicity against human K562 cells after 48 hrs by MTT assay; format: functional, cell-based; conditions: K562, 48 h
Outline: (§1)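 MTT viability in parental K562 and P-gp-overexpressing K562/A02 cells. Compound alone at a concentration series gives the IC50. Mean ± SD of three independent tests.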

K562/A02 [2] = experiment: Cytotoxicity against human K562/A02 cells overexpressing P-gp after 48 hrs by MTT assay; format: functional, cell-based; conditions: K562/A02, 48 h; outline: as §1
[3] = target: T1, ATP-dependent translocase ABCB1 (Homo sapiens, UniProt P08183); experiment: Inhibition of ABCB1 in human K562/A02 cells assessed as potentiation of adriamycin-mediated cytotoxicity by measuring reduction in ADR IC50 at 5 uM after 48 hrs by MTT assay relative to control; format: cell-based
Outline: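 K562/A02 cells exposed to a series of adriamycin concentrations with modulator at 5.0 µM; 0.1% DMSO as solvent control. IC50 read by MTT. Reversal fold = IC50 without inhibitor / IC50 with inhibitor. Mean ± SD of three independent tests.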

K562/A02 [4] = experiment: (§2) Cytotoxicity against human K562/A02 cells assessed as cell survival at 5 uM after 48 hrs by MTT assay relative to control; format: cell-based; conditions: k562/a02, 48 h, 5 µM
Outline: (§3)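 MTT viability assay in P-gp-overexpressing, ADM-resistant K562/A02 cells, alongside parental K562. […] Values are mean ± SD of three independent tests.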

[5] = as §2; format: cell-based; conditions: K562/A02 cells, read-out: Survival; outline: as §3
[6] = Inhibition of CYP3A4 in rat liver microsomes assessed as 6beta-hydroxytestosterone formation using testosterone as substrate by reverse-phase HPLC analysis; format: ADME
K562 [7] = experiment: Resistance index, ratio of IC50 for human K562/A02 cells to IC50 for human K562 cells; format: functional
Outline: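 Adriamycin IC50 measured by MTT in K562/A02 and in parental K562 cells. Fold resistance is the ratio of the resistant-line IC50 to the sensitive-line IC50. Mean ± SD of three independent tests.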

[8] = target: T1, ATP-dependent translocase ABCB1; experiment: Substrate activity at ABCB1 ATPase in human ABCB1 membrane fraction assessed as increase in ATPase activity at 50 uM preincubated with compound followed by addition of MgATP measured after 1 hr by luciferase reporter gene assay relative to control; format: cell membranes
[9] = target: T1, ATP-dependent translocase ABCB1; experiment: Inhibition of ABCB1 in human K562/A02 cells assessed as increase in intracellular Rh123 accumulation at 5 uM up to 90 mins by flow cytometry; format: cell-based; conditions: 1.5 h
Outline: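 K562/A02 cells treated with 5.0 µM modulator; Rh123-associated mean fluorescence intensity read by flow cytometry at 5, 10, 25, 30, 60 and 90 min. Untreated cells as negative control. Mean ± SD of three experiments.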

T1 sequence (P08183 whole entry): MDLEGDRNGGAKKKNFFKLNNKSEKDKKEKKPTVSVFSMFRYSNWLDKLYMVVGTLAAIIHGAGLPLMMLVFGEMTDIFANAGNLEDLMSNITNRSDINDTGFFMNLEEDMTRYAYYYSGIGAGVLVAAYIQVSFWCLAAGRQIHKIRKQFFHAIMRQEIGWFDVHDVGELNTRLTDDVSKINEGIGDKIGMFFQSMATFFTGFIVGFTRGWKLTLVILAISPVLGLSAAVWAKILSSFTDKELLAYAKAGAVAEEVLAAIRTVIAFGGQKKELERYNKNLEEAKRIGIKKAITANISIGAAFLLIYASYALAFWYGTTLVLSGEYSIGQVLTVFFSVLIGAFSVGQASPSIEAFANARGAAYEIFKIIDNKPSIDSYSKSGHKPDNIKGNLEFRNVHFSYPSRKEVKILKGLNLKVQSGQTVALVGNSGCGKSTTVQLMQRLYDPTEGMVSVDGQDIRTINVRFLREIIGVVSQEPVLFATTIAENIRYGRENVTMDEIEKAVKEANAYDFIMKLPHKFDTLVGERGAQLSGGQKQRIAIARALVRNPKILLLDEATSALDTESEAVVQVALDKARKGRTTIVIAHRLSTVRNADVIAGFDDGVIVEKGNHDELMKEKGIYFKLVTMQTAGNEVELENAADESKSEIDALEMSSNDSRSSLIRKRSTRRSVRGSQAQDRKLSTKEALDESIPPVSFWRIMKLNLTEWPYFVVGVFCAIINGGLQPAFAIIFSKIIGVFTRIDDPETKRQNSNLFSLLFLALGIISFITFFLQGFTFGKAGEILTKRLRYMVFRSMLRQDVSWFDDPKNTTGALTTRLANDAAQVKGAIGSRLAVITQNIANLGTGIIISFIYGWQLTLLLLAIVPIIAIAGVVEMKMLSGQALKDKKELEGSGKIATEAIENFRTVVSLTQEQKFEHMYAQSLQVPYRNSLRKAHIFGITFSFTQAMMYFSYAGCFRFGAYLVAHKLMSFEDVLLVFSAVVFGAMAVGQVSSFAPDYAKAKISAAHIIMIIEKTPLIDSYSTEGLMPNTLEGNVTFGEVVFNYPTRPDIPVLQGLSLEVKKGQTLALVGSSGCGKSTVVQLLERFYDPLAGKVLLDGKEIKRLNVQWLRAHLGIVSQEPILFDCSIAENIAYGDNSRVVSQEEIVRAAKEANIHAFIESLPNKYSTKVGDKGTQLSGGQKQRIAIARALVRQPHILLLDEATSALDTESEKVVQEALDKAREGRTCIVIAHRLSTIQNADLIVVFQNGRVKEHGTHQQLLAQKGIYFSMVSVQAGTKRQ

SMILES	IC50 (K562 [1])	IC50 (K562/A02 [2])	fold change (FC) [3]	Activity (K562/A02 [4])	viability at 48 h, 5 µM [5]	inhibition (INH) [6]	Ratio IC50 (K562 [7])	fold change (FC) [8]	inhibition (INH) [9]
COc1ccc(C2c3cc(OC)c(OC)cc3CCN2C(=O)c2cccnc2NCc2ccncc2)cc1OC (stereo unspecified)	> 100 µM	> 100 µM	3.44	Non-Toxic	–	–	–	–	–
COc1ccc(CN(C)C(=O)c2cccnc2NCc2ccncc2)cc1OC	> 100 µM	> 100 µM	9.58	–	> 90%	–	–	–	–
COc1cc(NC(=O)c2cccnc2NCc2ccncc2)cc(OC)c1OC	> 100 µM	> 100 µM	3.51	–	> 90%	–	–	–	–
O=C(NCCc1cccs1)c1cccnc1NCc1ccncc1	> 100 µM	> 100 µM	1.37	–	> 90%	–	–	–	–
Cc1cccc(Cl)c1NC(=O)c1cnc(NC(=O)c2cccnc2NCc2ccncc2)s1	57.7 µM	86 µM	7.95	Non-Toxic	–	–	–	–	–
CN1CCN(c2ccc(NC(=O)c3cccnc3NCc3ccncc3)cc2)CC1	> 100 µM	> 100 µM	4.93	–	> 90%	–	–	–	–
O=C(c1cccnc1NCc1ccncc1)N1CCC(N2CCCCC2)CC1	51.4 µM	> 100 µM	1.2	–	> 90%	–	–	–	–
O=C(NCc1ccncc1)c1cccnc1NCc1ccncc1	> 100 µM	> 100 µM	7.92	–	> 90%	–	–	–	–
CC(=O)N1CCN(c2ccc(OCC3COC(Cn4ccnc4)(c4ccc(Cl)cc4Cl)O3)cc2)CC1 (stereo unspecified) [KETOCONAZOLE]	–	–	–	–	–	Dose-dependent effect	–	–	–
O=C(Nc1cccc2ccccc12)c1cccnc1NCc1ccncc1	> 100 µM	> 100 µM	7.74	–	> 90%	–	–	–	–
COc1cc2c(cc1OC)C(c1ccco1)N(C(=O)c1cccnc1NCc1ccncc1)CC2 (stereo unspecified)	> 100 µM	> 100 µM	1.52	Non-Toxic	–	–	–	–	–
O=C(c1ccccc1)c1ccccc1NC(=O)c1cccnc1NCc1ccncc1	> 100 µM	> 100 µM	1.28	Non-Toxic	–	–	–	–	–
COc1cc2c(cc1OC)C(Cc1cccc3ccccc13)N(C(=O)c1cccnc1NCc1ccncc1)CC2 (stereo unspecified)	> 100 µM	> 100 µM	2.51	Non-Toxic	–	–	–	–	–
COc1cccc(NC(=O)c2cccnc2NCc2ccncc2)c1	> 100 µM	> 100 µM	3.76	–	> 90%	–	–	–	–
COc1ccc(NC(=O)c2cccnc2NCc2ccncc2)cc1Cl	> 100 µM	> 100 µM	5.29	–	> 90%	–	–	–	–
COc1ccc(CCNC(=O)c2cccnc2NCc2ccncc2)cc1OC	> 100 µM	> 100 µM	16.6	–	> 90%	–	–	–	–
COc1cccc2c1C(=O)c1c(O)c3c(c(O)c1C2=O)C[C@@](O)(C(=O)CO)C[C@@H]3O[C@H]1C[C@H](N)[C@H](O)[C@H](C)O1.Cl [DOXORUBICIN HYDROCHLORIDE]	0.51 to 0.58 µM	54 to 56.8 µM	–	–	–	–	105.8	–	–
COc1ccc(CCN(C)CCCC(C#N)(c2ccc(OC)c(OC)c2)C(C)C)cc1OC (stereo unspecified)	36.7 to 37.3 µM	31.3 to 33.6 µM	–	–	–	–	–	2.56	Active

SMILES	IC50 (K562 [1])	IC50 (K562/A02 [2])	fold change (FC) [3]	Activity (K562/A02 [4])	viability at 48 h, 5 µM [5]	inhibition (INH) [6]	Ratio IC50 (K562 [7])	fold change (FC) [8]	inhibition (INH) [9]
O=C(NC1CCCc2ccccc21)c1cccnc1NCc1ccncc1 (stereo unspecified)	66.1 µM	> 100 µM	4.24	–	> 90%	–	–	–	–
CC(C)(C)c1ccc(NC(=O)c2cccnc2NCc2ccncc2)cc1	> 100 µM	> 100 µM	4.27	–	> 90%	–	–	–	–
O=C(Nc1ccc(OC(F)(F)F)cc1)c1cccnc1NCc1ccncc1	24.2 µM	28.7 µM	8.42	–	> 90%	–	–	–	–
COc1cc2c(cc1OC)CN(C(=O)c1cccnc1NCc1ccncc1)CC2	72.5 µM	85.7 µM	17.97	Non-Toxic	–	–	–	–	–
CN1CCN(CCc2ccc(NC(=O)c3cccnc3NCc3ccncc3)cc2)CC1	> 100 µM	> 100 µM	2.04	Non-Toxic	–	–	–	–	–
O=C(NC(c1ccccc1)c1ccccc1)c1cccnc1NCc1ccncc1	> 100 µM	> 100 µM	3.94	Non-Toxic	–	–	–	–	–
O=C(Nc1ccc(F)c(Cl)c1)c1cccnc1NCc1ccncc1	78.9 µM	27.9 µM	6.6	–	> 90%	–	–	–	–
COc1cccc(-c2nnc(NC(=O)c3cccnc3NCc3ccncc3)s2)c1	39.5 µM	> 100 µM	4.6	–	> 90%	–	–	–	–
O=C(Nc1nc2ccccc2[nH]1)c1cccnc1NCc1ccncc1	> 100 µM	> 100 µM	1.69	–	> 90%	–	–	–	–
O=C(Nc1ccc(-c2ccccc2)cc1)c1cccnc1NCc1ccncc1	17 µM	27.9 µM	12.69	–	> 90%	–	–	–	–
O=C(Nc1ccc(N2CCOCC2)cc1)c1cccnc1NCc1ccncc1	> 100 µM	> 100 µM	18.8	–	> 90%	–	–	–	–
O=C(Nc1ccc2c(c1)Cc1ccccc1-2)c1cccnc1NCc1ccncc1	70 µM	> 100 µM	13.65	Non-Toxic	–	–	–	–	–
O=C(c1cccnc1NCc1ccncc1)N(Cc1ccccc1)Cc1ccccc1	76.4 µM	82.2 µM	10.14	Non-Toxic	–	–	–	–	–
COc1cc2c(cc1OC)C(c1ccccc1)N(C(=O)c1cccnc1NCc1ccncc1)CC2 (stereo unspecified)	> 100 µM	> 100 µM	2.96	Non-Toxic	–	–	–	–	–
COc1cc2c(cc1OC)C(C(C)(C)C)N(C(=O)c1cccnc1NCc1ccncc1)CC2 (stereo unspecified)	> 100 µM	> 100 µM	2.66	Non-Toxic	–	–	–	–	–
O=C(Nc1ccc(CCN2CCOCC2)cc1)c1cccnc1NCc1ccncc1	> 100 µM	> 100 µM	5.64	Non-Toxic	–	–	–	–	–
O=C(Nc1ccc(N2CCCCC2)cc1)c1cccnc1NCc1ccncc1	> 100 µM	> 100 µM	5.21	–	> 90%	–	–	–	–
